Tested on: U2OS
Experiment: Multiplex assay against U2OS
Assay type: toxicity, cell-based
Details: human
How it was run: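 On a CQ1 microscope at 37°C and 5% CO2, live cells were imaged after compound addition. They had been stained at seeding with Hoechst33342, BioTracker Green Microtubule Cytoskeleton Dye, MitoTracker Red and Annexin V Alexa Fluor 680. CellPathfinder machine-learning gating assigned cells to Hoechst high-intensity objects or normal cells, normal cells to healthy, pyknosed or fragmented nuclei, and pyknosed cells to mitotic or apoptotic. Tubulin, mitochondrial-mass and membrane-permeability phenotypes are per cents of healthy-nucleus cells.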

[1] = 12 h, 1 µM, compound concentration 1 uM, replicate 1
[2] = 12 h, 1 µM, compound concentration 1 uM, replicate 2
[3] = 12 h, 10 µM, compound concentration 10 uM, replicate 1
[4] = 12 h, 10 µM, compound concentration 10 uM, replicate 2
[5] = 24 h, 1 µM, compound concentration 1 uM, replicate 1
[6] = 24 h, 1 µM, compound concentration 1 uM, replicate 2
[7] = 24 h, 10 µM, compound concentration 10 uM, replicate 1
[8] = 24 h, 10 µM, compound concentration 10 uM, replicate 2
[9] = 48 h, 1 µM, compound concentration 1 uM, replicate 1
[10] = 48 h, 1 µM, compound concentration 1 uM, replicate 2
[11] = 48 h, 10 µM, compound concentration 10 uM, replicate 1
[12] = 48 h, 10 µM, compound concentration 10 uM, replicate 2

Cc1c(-c2ccc(O)cc2)n(Cc2ccc(OCCN3CCCCCC3)cc2)c2ccc(O)cc12 [BAZEDOXIFENE]
Population Apoptotic (%) [1]: 58%
Population Fragmented Nuclei (%) [1]: 22%
Population Healthy Nuclei (%) [1]: 67%
Population Hoechst High Intensity Objects (%) [1]: 15%
Population Membrane Permeable-Phenotype (%) [1]: 3%
Population Mitochondria Different-Phenotype (%) [1]: 13%
Population Mitotic Cells (%) [1]: 41%
Population Normal (%) [1]: 84%
Population Pyknosed Nuclei (%) [1]: 9%
Population Tubulin-Different-Phenotype (%) [1]: 20%
Total Cell Count [1]: 144
Population Apoptotic (%) [2]: 0%
Population Fragmented Nuclei (%) [2]: 13%
Population Healthy Nuclei (%) [2]: 81%
Population Hoechst High Intensity Objects (%) [2]: 10%
Population Membrane Permeable-Phenotype (%) [2]: 5%
Population Mitochondria Different-Phenotype (%) [2]: 20%
Population Mitotic Cells (%) [2]: 100%
Population Normal (%) [2]: 89%
Population Pyknosed Nuclei (%) [2]: 4%
Population Tubulin-Different-Phenotype (%) [2]: 17%
Total Cell Count [2]: 48
Population Apoptotic (%) [3]: 41%
Population Fragmented Nuclei (%) [3]: 24%
Population Healthy Nuclei (%) [3]: 43%
Population Hoechst High Intensity Objects (%) [3]: 4%
Population Membrane Permeable-Phenotype (%) [3]: 23%
Population Mitochondria Different-Phenotype (%) [3]: 97%
Population Mitotic Cells (%) [3]: 58%
Population Normal (%) [3]: 95%
Population Pyknosed Nuclei (%) [3]: 32%
Population Tubulin-Different-Phenotype (%) [3]: 98%
Total Cell Count [3]: 190
Population Apoptotic (%) [4]: 60%
Population Fragmented Nuclei (%) [4]: 7%
Population Healthy Nuclei (%) [4]: 56%
Population Hoechst High Intensity Objects (%) [4]: 2%
Population Membrane Permeable-Phenotype (%) [4]: 26%
Population Mitochondria Different-Phenotype (%) [4]: 100%
Population Mitotic Cells (%) [4]: 40%
Population Normal (%) [4]: 97%
Population Pyknosed Nuclei (%) [4]: 36%
Population Tubulin-Different-Phenotype (%) [4]: 100%
Total Cell Count [4]: 42
Population Apoptotic (%) [5]: 24%
Population Fragmented Nuclei (%) [5]: 15%
Population Healthy Nuclei (%) [5]: 66%
Population Hoechst High Intensity Objects (%) [5]: 11%
Population Membrane Permeable-Phenotype (%) [5]: 3%
Population Mitochondria Different-Phenotype (%) [5]: 9%
Population Mitotic Cells (%) [5]: 76%
Population Normal (%) [5]: 88%
Population Pyknosed Nuclei (%) [5]: 17%
Population Tubulin-Different-Phenotype (%) [5]: 11%
Total Cell Count [5]: 157
Population Apoptotic (%) [6]: 11%
Population Fragmented Nuclei (%) [6]: 8%
Population Healthy Nuclei (%) [6]: 75%
Population Hoechst High Intensity Objects (%) [6]: 3%
Population Membrane Permeable-Phenotype (%) [6]: 2%
Population Mitochondria Different-Phenotype (%) [6]: 6%
Population Mitotic Cells (%) [6]: 88%
Population Normal (%) [6]: 96%
Population Pyknosed Nuclei (%) [6]: 15%
Population Tubulin-Different-Phenotype (%) [6]: 15%
Total Cell Count [6]: 60
Population Apoptotic (%) [7]: 73%
Population Fragmented Nuclei (%) [7]: 32%
Population Healthy Nuclei (%) [7]: 26%
Population Hoechst High Intensity Objects (%) [7]: 4%
Population Membrane Permeable-Phenotype (%) [7]: 50%
Population Mitochondria Different-Phenotype (%) [7]: 100%
Population Mitotic Cells (%) [7]: 26%
Population Normal (%) [7]: 95%
Population Pyknosed Nuclei (%) [7]: 40%
Population Tubulin-Different-Phenotype (%) [7]: 98%
Total Cell Count [7]: 213
Population Apoptotic (%) [8]: 68%
Population Fragmented Nuclei (%) [8]: 22%
Population Healthy Nuclei (%) [8]: 30%
Population Hoechst High Intensity Objects (%) [8]: 20%
Population Membrane Permeable-Phenotype (%) [8]: 75%
Population Mitotic Cells (%) [8]: 31%
Population Normal (%) [8]: 80%
Population Pyknosed Nuclei (%) [8]: 47%
Population Tubulin-Different-Phenotype (%) [8]: 100%
Total Cell Count [8]: 50
Population Apoptotic (%) [9]: 53%
Population Fragmented Nuclei (%) [9]: 11%
Population Healthy Nuclei (%) [9]: 80%
Population Hoechst High Intensity Objects (%) [9]: 7%
Population Membrane Permeable-Phenotype (%) [9]: 2%
Population Mitochondria Different-Phenotype (%) [9]: 13%
Population Mitotic Cells (%) [9]: 46%
Population Normal (%) [9]: 92%
Population Pyknosed Nuclei (%) [9]: 8%
Population Tubulin-Different-Phenotype (%) [9]: 8%
Total Cell Count [9]: 197
Population Apoptotic (%) [10]: 36%
Population Fragmented Nuclei (%) [10]: 14%
Population Healthy Nuclei (%) [10]: 75%
Population Hoechst High Intensity Objects (%) [10]: 3%
Population Membrane Permeable-Phenotype (%) [10]: 8%
Population Mitochondria Different-Phenotype (%) [10]: 16%
Population Mitotic Cells (%) [10]: 63%
Population Normal (%) [10]: 96%
Population Pyknosed Nuclei (%) [10]: 11%
Population Tubulin-Different-Phenotype (%) [10]: 22%
Total Cell Count [10]: 104
Population Apoptotic (%) [11]: 95%
Population Fragmented Nuclei (%) [11]: 39%
Population Healthy Nuclei (%) [11]: 5%
Population Hoechst High Intensity Objects (%) [11]: 9%
Population Membrane Permeable-Phenotype (%) [11]: 77%
Population Mitotic Cells (%) [11]: 4%
Population Normal (%) [11]: 90%
Population Pyknosed Nuclei (%) [11]: 55%
Population Tubulin-Different-Phenotype (%) [11]: 88%
Total Cell Count [11]: 177
Population Apoptotic (%) [12]: 100%
Population Fragmented Nuclei (%) [12]: 13%
Population Healthy Nuclei (%) [12]: 48%
Population Hoechst High Intensity Objects (%) [12]: 32%
Population Membrane Permeable-Phenotype (%) [12]: 92%
Population Mitochondria Different-Phenotype (%) [12]: 100%
Population Mitotic Cells (%) [12]: 0%
Population Normal (%) [12]: 67%
Population Pyknosed Nuclei (%) [12]: 37%
Population Tubulin-Different-Phenotype (%) [12]: 100%
Total Cell Count [12]: 43

CC(C)NCC(O)COc1ccc(CCOCC2CC2)cc1.Cl (configuration not stated) [BETAXOLOL HYDROCHLORIDE]
Population Apoptotic (%) [1]: 60%
Population Fragmented Nuclei (%) [1]: 9%
Population Healthy Nuclei (%) [1]: 84%
Population Hoechst High Intensity Objects (%) [1]: 8%
Population Mitochondria Different-Phenotype (%) [1]: 14%
Population Mitotic Cells (%) [1]: 40%
Population Normal (%) [1]: 92%
Population Pyknosed Nuclei (%) [1]: 6%
Population Tubulin-Different-Phenotype (%) [1]: 12%
Total Cell Count [1]: 175
Population Apoptotic (%) [2]: 100%
Population Fragmented Nuclei (%) [2]: 2%
Population Healthy Nuclei (%) [2]: 95%
Population Hoechst High Intensity Objects (%) [2]: 16%
Population Membrane Permeable-Phenotype (%) [2]: 6%
Population Mitochondria Different-Phenotype (%) [2]: 2%
Population Mitotic Cells (%) [2]: 0%
Population Normal (%) [2]: 83%
Population Pyknosed Nuclei (%) [2]: 2%
Population Tubulin-Different-Phenotype (%) [2]: 9%
Total Cell Count [2]: 55
Population Apoptotic (%) [3]: 52%
Population Fragmented Nuclei (%) [3]: 14%
Population Healthy Nuclei (%) [3]: 69%
Population Hoechst High Intensity Objects (%) [3]: 5%
Population Membrane Permeable-Phenotype (%) [3]: 2%
Population Mitochondria Different-Phenotype (%) [3]: 64%
Population Mitotic Cells (%) [3]: 47%
Population Normal (%) [3]: 94%
Population Pyknosed Nuclei (%) [3]: 16%
Population Tubulin-Different-Phenotype (%) [3]: 53%
Total Cell Count [3]: 124
Population Apoptotic (%) [4]: 23%
Population Fragmented Nuclei (%) [4]: 9%
Population Healthy Nuclei (%) [4]: 77%
Population Hoechst High Intensity Objects (%) [4]: 7%
Population Membrane Permeable-Phenotype (%) [4]: 5%
Population Mitochondria Different-Phenotype (%) [4]: 72%
Population Mitotic Cells (%) [4]: 76%
Population Normal (%) [4]: 92%
Population Pyknosed Nuclei (%) [4]: 13%
Population Tubulin-Different-Phenotype (%) [4]: 49%
Total Cell Count [4]: 107
Population Apoptotic (%) [5]: 28%
Population Fragmented Nuclei (%) [5]: 8%
Population Healthy Nuclei (%) [5]: 83%
Population Membrane Permeable-Phenotype (%) [5]: 3%
Population Mitochondria Different-Phenotype (%) [5]: 10%
Population Mitotic Cells (%) [5]: 71%
Population Pyknosed Nuclei (%) [5]: 7%
Population Tubulin-Different-Phenotype (%) [5]: 8%
Total Cell Count [5]: 202
Population Apoptotic (%) [6]: 33%
Population Fragmented Nuclei (%) [6]: 3%
Population Healthy Nuclei (%) [6]: 85%
Population Hoechst High Intensity Objects (%) [6]: 5%
Population Membrane Permeable-Phenotype (%) [6]: 4%
Population Mitochondria Different-Phenotype (%) [6]: 6%
Population Mitotic Cells (%) [6]: 66%
Population Normal (%) [6]: 94%
Population Pyknosed Nuclei (%) [6]: 10%
Population Tubulin-Different-Phenotype (%) [6]: 2%
Total Cell Count [6]: 59
Population Apoptotic (%) [7]: 57%
Population Fragmented Nuclei (%) [7]: 13%
Population Healthy Nuclei (%) [7]: 70%
Population Hoechst High Intensity Objects (%) [7]: 6%
Population Membrane Permeable-Phenotype (%) [7]: 7%
Population Mitochondria Different-Phenotype (%) [7]: 59%
Population Mitotic Cells (%) [7]: 42%
Population Normal (%) [7]: 93%
Population Pyknosed Nuclei (%) [7]: 16%
Population Tubulin-Different-Phenotype (%) [7]: 31%
Total Cell Count [7]: 139
Population Apoptotic (%) [8]: 40%
Population Fragmented Nuclei (%) [8]: 7%
Population Healthy Nuclei (%) [8]: 78%
Population Hoechst High Intensity Objects (%) [8]: 5%
Population Membrane Permeable-Phenotype (%) [8]: 5%
Population Mitochondria Different-Phenotype (%) [8]: 78%
Population Mitotic Cells (%) [8]: 60%
Population Normal (%) [8]: 94%
Population Pyknosed Nuclei (%) [8]: 15%
Population Tubulin-Different-Phenotype (%) [8]: 46%
Total Cell Count [8]: 106
Population Apoptotic (%) [9]: 25%
Population Fragmented Nuclei (%) [9]: 8%
Population Healthy Nuclei (%) [9]: 81%
Population Membrane Permeable-Phenotype (%) [9]: 2%
Population Mitochondria Different-Phenotype (%) [9]: 7%
Population Mitotic Cells (%) [9]: 74%
Population Pyknosed Nuclei (%) [9]: 10%
Population Tubulin-Different-Phenotype (%) [9]: 6%
Total Cell Count [9]: 296
Population Apoptotic (%) [10]: 50%
Population Fragmented Nuclei (%) [10]: 9%
Population Healthy Nuclei (%) [10]: 80%
Population Hoechst High Intensity Objects (%) [10]: 3%
Population Membrane Permeable-Phenotype (%) [10]: 5%
Population Mitochondria Different-Phenotype (%) [10]: 16%
Population Mitotic Cells (%) [10]: 50%
Population Normal (%) [10]: 96%
Population Pyknosed Nuclei (%) [10]: 9%
Population Tubulin-Different-Phenotype (%) [10]: 10%
Total Cell Count [10]: 87
Population Apoptotic (%) [11]: 52%
Population Fragmented Nuclei (%) [11]: 19%
Population Healthy Nuclei (%) [11]: 68%
Population Hoechst High Intensity Objects (%) [11]: 4%
Population Membrane Permeable-Phenotype (%) [11]: 3%
Population Mitochondria Different-Phenotype (%) [11]: 34%
Population Mitotic Cells (%) [11]: 47%
Population Normal (%) [11]: 95%
Population Pyknosed Nuclei (%) [11]: 12%
Population Tubulin-Different-Phenotype (%) [11]: 21%
Total Cell Count [11]: 200
Population Apoptotic (%) [12]: 54%
Population Fragmented Nuclei (%) [12]: 9%
Population Healthy Nuclei (%) [12]: 75%
Population Hoechst High Intensity Objects (%) [12]: 5%
Population Membrane Permeable-Phenotype (%) [12]: 9%
Population Mitochondria Different-Phenotype (%) [12]: 50%
Population Mitotic Cells (%) [12]: 45%
Population Normal (%) [12]: 94%
Population Pyknosed Nuclei (%) [12]: 15%
Population Tubulin-Different-Phenotype (%) [12]: 25%
Total Cell Count [12]: 152
